Test results: ChEMBL document CHEMBL1152946, “6-Amino-2-mercapto-3H-pyrimidin-4-one derivatives as new candidates for the antagonism at the P2Y12 receptors” (Bioorg Med Chem, 2009)

Tests used:
[1] = Antiplatelet activity against 10^-5 M ADP-induced human platelet aggregation at 100 uM by light transmission aggregometry; assay type: functional
Method in brief: (§1)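 Platelet-rich plasma came from healthy volunteers' blood collected in sodium citrate (9:1) and spun at 150g, 21 °C for 10 min. Samples were prewarmed to 37 °C with compound (10^-4 M) or vehicle, then ADP was added (final 10^-5 or 10^-6 M). Shape change and aggregation were followed by light transmission for 3 min. Results are % of vehicle aggregation, mean of at least 2 experiments.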

[2] = Antiplatelet activity against 10^-6 M ADP-induced human platelet aggregation at 100 uM by light transmission aggregometry; assay type: functional; method in brief: as §1
[3] = target: Adenosine receptor A2b (Homo sapiens) (UniProt P29275); experiment: Antagonist activity at human adenosine A2b receptor expressed in CHO cells expressed in inhibition of NECA-induced cAMP level; design: concentration or dose not given beside the values; details: concentration not given here
[4] = target: Adenosine receptor A2b (Homo sapiens) (UniProt P29275); experiment: Antagonist activity at human adenosine A2b receptor expressed in CHO cells expressed in inhibition of cAMP level; design: concentration or dose not given beside the values; details: concentration not given here
[5] = target: T1, Adenosine receptor A1 (Homo sapiens) (UniProt P30542); experiment: Displacement of [3H]DPCPX from human adenosine A1 receptor expressed in CHO cells at 10 uM; assay type: cell-based
T1 sequence (whole entry): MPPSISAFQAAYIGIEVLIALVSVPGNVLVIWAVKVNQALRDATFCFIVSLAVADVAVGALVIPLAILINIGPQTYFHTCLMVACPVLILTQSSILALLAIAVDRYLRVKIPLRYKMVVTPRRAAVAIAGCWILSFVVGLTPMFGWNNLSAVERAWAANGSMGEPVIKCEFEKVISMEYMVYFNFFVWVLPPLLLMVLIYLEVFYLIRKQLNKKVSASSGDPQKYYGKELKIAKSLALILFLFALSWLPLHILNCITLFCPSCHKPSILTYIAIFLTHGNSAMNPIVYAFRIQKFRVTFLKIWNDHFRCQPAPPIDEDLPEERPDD
Method in brief: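 Membranes from CHO cells expressing hA1 (50 µg protein) were incubated with [3H]DPCPX 1 nM in 50 mM Tris HCl pH 7.4 for 120 min at 25 °C. Non-specific binding was defined with 10 µM CHA. Bound ligand was separated by GF/B filtration and counted by scintillation. Results are % displacement of specific binding at the bracketed test concentration, mean ± SEM of four experiments in triplicate.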

[6] = target: T2, Adenosine receptor A3 (Homo sapiens) (UniProt P0DMS8); experiment: Displacement of [3H]ABMECA from human adenosine A3 receptor expressed in CHO cells at 10 uM; assay type: cell-based; details: in the assay text read “[125I]ABMECA” for “[3H]ABMECA”
T2 sequence (whole entry): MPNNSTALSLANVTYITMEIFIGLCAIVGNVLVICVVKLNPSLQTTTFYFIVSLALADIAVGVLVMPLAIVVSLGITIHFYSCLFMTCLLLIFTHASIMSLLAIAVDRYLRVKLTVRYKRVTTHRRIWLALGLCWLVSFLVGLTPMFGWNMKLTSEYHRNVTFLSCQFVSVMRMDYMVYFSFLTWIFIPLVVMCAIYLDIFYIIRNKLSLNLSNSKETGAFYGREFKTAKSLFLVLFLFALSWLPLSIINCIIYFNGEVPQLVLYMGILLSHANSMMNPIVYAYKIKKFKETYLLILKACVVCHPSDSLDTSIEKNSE
Method in brief: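 Non-specific binding was defined with 1 µM AB-MECA. Samples were filtered on GF/B and radioactivity was counted. Results are % displacement at the tested concentration, mean ± SEM of four experiments in triplicate.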

[7] = target: Adenosine receptor A2a (Homo sapiens) (UniProt P29274); experiment: Displacement of [3H]ZM241385 from human adenosine A2A receptor expressed in CHO cells at 10 uM; assay type: cell-based
Adenosine receptor A2a (Homo sapiens), sequence (P29274 whole entry): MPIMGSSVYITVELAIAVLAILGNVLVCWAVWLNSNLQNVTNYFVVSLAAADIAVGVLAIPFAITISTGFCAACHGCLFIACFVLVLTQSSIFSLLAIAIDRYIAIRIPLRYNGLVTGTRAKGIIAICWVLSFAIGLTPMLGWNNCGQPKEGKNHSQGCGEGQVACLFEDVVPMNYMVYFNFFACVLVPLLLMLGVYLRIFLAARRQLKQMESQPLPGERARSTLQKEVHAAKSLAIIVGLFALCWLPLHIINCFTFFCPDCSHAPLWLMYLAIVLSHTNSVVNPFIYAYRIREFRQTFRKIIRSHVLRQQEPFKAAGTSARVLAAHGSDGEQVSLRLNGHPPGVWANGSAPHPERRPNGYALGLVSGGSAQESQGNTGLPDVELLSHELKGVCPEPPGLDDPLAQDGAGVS
Method in brief: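 Membranes from CHO cells expressing hA2A (50 µg protein) were incubated with [3H]ZM-241385 1 nM in 50 mM Tris HCl with 10 mM MgCl2, pH 7.4, for 60 min at 4 °C. Non-specific binding was defined with 1 µM ZM-241385. Samples were filtered on GF/B and counted by scintillation. Results are % displacement at the tested concentration, mean ± SEM of four experiments in triplicate.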

[8] = target: T2, Adenosine receptor A3 (Homo sapiens); experiment: Displacement of [125I]ABMECA from human adenosine A3 receptor expressed in CHO cells at 10 uM
P2Y purinoceptor 12 = P2Y purinoceptor 12 (Homo sapiens, UniProt Q9H244); experiment: Antagonist activity at human recombinant P2Y12 receptor expressed in CHO FlpIn cells assessed as reduction n 2-methylthio-ADP mediated inhibition of forskolin-induced cAMP response element-directed luciferase expression by bright-glo assay; assay type: functional, cell-based
P2Y purinoceptor 12, sequence (Q9H244 whole entry): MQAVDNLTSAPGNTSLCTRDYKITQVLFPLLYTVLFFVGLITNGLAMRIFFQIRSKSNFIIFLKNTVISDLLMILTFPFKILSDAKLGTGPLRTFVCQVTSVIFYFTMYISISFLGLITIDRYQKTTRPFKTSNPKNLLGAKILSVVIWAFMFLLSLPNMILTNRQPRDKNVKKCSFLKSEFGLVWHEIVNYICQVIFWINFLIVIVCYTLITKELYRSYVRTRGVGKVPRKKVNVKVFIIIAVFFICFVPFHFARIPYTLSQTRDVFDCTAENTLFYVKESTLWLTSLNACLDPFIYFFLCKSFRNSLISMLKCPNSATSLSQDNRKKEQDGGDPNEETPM
Method in brief: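 CHO FlpIN cells stably expressing human P2Y12 were transiently transfected with a pCRE-luc reporter. After 24 h they were switched to physiological salt solution and exposed to forskolin 1 µM ± 2-methylthio-ADP 10 nM plus varying antagonist concentrations (DMSO vehicle) for 3.5 h at 37 °C. Luminescence was read after lysis with Bright-Glo. Responses are % of 2-methylthio-ADP response with DMSO only; n=4–8.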

inhibition [3] [%] | inhibition [4] [%] | Activity [5] [%] | Activity [6] [%] | Activity [7] [%] | Activity [8] [%] | IC50 (P2Y purinoceptor 12) [µM] | Structure (SMILES) | Activity [1] [%] | Activity [2] [%]
 |  |  |  |  |  |  | Nc1cc(=O)[nH]c(SC(c2ccccc2)(c2ccccc2)c2ccccc2)n1 | 100 | 81
4 | 2 | 2 | 46 | 1 |  |  | Cc1ccc(S(=O)(=O)Oc2cc(N)nc(SCCO)n2)cc1 | 99 | 57
 |  |  |  |  |  |  | Nc1cc(OS(=O)(=O)c2ccccc2Cl)nc(SCC(F)(F)F)n1 | 102 | 97
 |  |  |  |  |  |  | Nc1cc(OS(=O)(=O)c2ccccc2Cl)nc(SCCO)n1 | 100 | 110
 |  |  |  |  |  |  | CN(C)c1cccc2c(S(=O)(=O)Oc3cc(N)nc(SCCN)n3)cccc12 | 99 | 83
 |  |  |  |  |  |  | Cc1ccc(S(=O)(=O)Oc2cc(N)nc(SCc3ccccc3Cl)n2)cc1 | 100 | 68
 |  |  |  |  |  |  | O=C(Nc1ccccc1)Nc1cc(=O)[nH]c(SCc2ccccc2Cl)n1 | 94 | 91
 |  |  |  |  |  |  | Cc1ccc(S(=O)(=O)Oc2cc(N)nc(SCCNC(=O)OC(C)(C)C)n2)cc1 | 97 | 75
 |  |  |  |  |  |  | Nc1cc(=O)[nH]c(SCc2ccccc2Cl)n1 | 101 | 88
 |  |  |  |  |  |  | Cc1ccc(S(=O)(=O)Oc2cc(N)nc(SCC(F)(F)F)n2)cc1 | 101 | 105
 |  |  |  |  |  |  | O=c1cc(O)nc(SCc2ccccc2Cl)[nH]1 | 96 | 97
10 | 8 | 4 |  | 1 | 23 |  | CCCCCSc1nc(N)cc(OS(=O)(=O)c2ccccc2Cl)n1 | 95 | 58
 |  |  |  |  |  |  | Cn1c(SCc2ccccc2Cl)nc(N)cc1=O | 88 | 61
 |  |  |  |  |  |  | CN(C)c1cccc2c(S(=O)(=O)Oc3cc(N)nc(SCc4ccccc4Cl)n3)cccc12 | 101 | 96
 |  |  |  |  |  |  | CSc1nc(N)cc(OS(=O)(=O)c2ccc(C)cc2)n1 | 96 | 120
 |  |  |  |  |  |  | CCCCCSc1nc(N)cc(OS(=O)(=O)c2ccc(C)cc2)n1 | 88 | 96
 |  |  |  |  |  |  | Cc1ccc(S(=O)(=O)Nc2cc(N)nc(SCCN)n2)cc1 | 91 | 91
 |  |  |  |  |  |  | CCCCCSc1nc(N)cc(O)n1 | 100 | 63
8 | 3 | 7 | 21 | 7 |  |  | CC(C)(C)OC(=O)NCCSc1nc(N)cc(=O)[nH]1 | 76 | 40
7 | 10 | 3 |  | 18 | 36 | 8.08 | Cc1ccc(S(=O)(=O)Oc2cc(N)nc(SCCN)n2)cc1 | 96 | 37
3 | 5 | 6 | 44 | 1 |  |  | Cc1ccc(S(=O)(=O)NCCSc2nc(N)cc(=O)[nH]2)cc1 | 89 | 51
 |  |  |  |  |  |  | Nc1cc(OCc2ccccc2Cl)nc(SCc2ccccc2Cl)n1 | 95 | 86
 |  |  |  |  |  |  | CN(C)c1cccc2c(S(=O)(=O)Oc3cc(N)nc(SCC(F)(F)F)n3)cccc12 | 104 | 115
5 | 7 | 48 | 47 | 1 |  |  | CN(C)c1cccc2c(S(=O)(=O)Oc3cc(N)nc(SCCO)n3)cccc12 | 100 | 93
 |  |  |  |  |  |  | Nc1cc(=O)[nH]c(SCCO)n1 | 99 | 114
 |  |  |  |  |  |  | Nc1cc(OS(=O)(=O)c2ccccc2Cl)nc(SCc2ccccc2Cl)n1 | 96 | 92
